This note sets out measurements from paper PMC3683554 (Nature structural & molecular biology, 2013).

The subject of assay [1] is bak−/− mouse liver mitochondria. Description: MOMP assay with cBAK mutants or SAHBq–cBAK traps and NC BID ± ABT-737. Type of assay: biochemical. As to conditions: 1 h incubation.
Another assay deals with cBAK. The assay is described as follows: Calpain protease sensitivity assay of cBAK. It is filed as biochemical, human. Particulars: 50 mM HEPES pH 7.5, 10 mM DTT, 1 µM m-calpain, 0.5 mM CaCl2, 1% CHAPS, 24°C.
Assay [2] concerns bid−/− bim−/− mouse liver mitochondria (BAK). Description: MOMP assay, cyt c release from bid−/− bim−/− mouse liver mitochondria. It is filed as biochemical. As to conditions: for BAK-mediated MOMP (cyt c release), bid−/− bim−/− mitochondria: 1 h incubation, peptides up to 50 μM. The gist of the method:
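Enriched mitochondrial fractions purified from bid−/− bim−/− mouse liver, run in parallel with bak−/− mouse liver mitochondria. Mitochondria incubated 1 h with unstapled or hydrocarbon-stapled BH3 peptides; MOMP read as cytochrome c release.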

In assay [3] the target is calpain-proteolyzed cBAK (residues 15–186) (human) (UniProt Q16611). Description: AUC.

For `CN(C)CC[C@H](CSc1ccccc1)Nc1ccc(S(=O)(=O)NC(=O)c2ccc(N3CCN(Cc4ccccc4-c4ccc(Cl)cc4)CC3)cc2)cc1[N+](=O)[O-]` [ABT-737], in assay [1], the “Effect of ABT-737 on MOMP activity of BH2-tethered SAHBq–cBAK traps” value was “failed to enhance” and the “Effect of ABT-737 on MOMP activity of untethered cBAK mutants” value is on record as “augmented”. For the compound `CC[C@H](C)[C@H](NC(=O)[C@H](CO)NC(=O)[C@H](CCCNC(=N)N)NC(=O)[C@H](CC(=O)O)NC(=O)[C@H](CCSC)NC(=O)[C@H](CO)NC(=O)[C@H](CC(=O)O)NC(=O)CNC(=O)[C@@H](NC(=O)[C@H](CCC(N)=O)NC(=O)[C@H](C)NC(=O)[C@H](CC(C)C)NC(=O)[C@H](Cc1c[nH]cn1)NC(=O)[C@H](CCCNC(=N)N)NC(=O)[C@H](C)NC(=O)[C@@H](NC(=O)[C@H](CC(N)=O)NC(=O)[C@H](CCCNC(=N)N)NC(=O)[C@@H](NC(=O)[C@@H](NC(=O)[C@H](CC(=O)O)NC(=O)[C@H](CCC(=O)O)NC(C)=O)[C@@H](C)CC)[C@@H](C)CC)[C@@H](C)CC)C(C)C)C(N)=O` [BH3a], in the assay on cBAK, the “Calpain sensitivity of cBAK with peptide, in CHAPS” value (from here on “Calpain sensitivity of cBAK”) is recorded as “susceptible to proteolysis by calpain”. With AEIIVECATQLRRVGDKLNFRI [NOXA/BIDf], the “BAK-mediated MOMP (cyt c release), bid−/− bim−/− mitochondria” value (from here on “BAK-mediated MOMP (cyt c release)”) in assay [2] is given as “weakly active”. Besides, the “Calpain sensitivity of cBAK” value in the assay on cBAK is on record as “enhanced protease sensitivity”. As to “BID SAHBa (stapled BID BH3 peptide) (from UniProt P55957 80-101)”, in assay [3], the fold enhancement of BAK binding over the unstapled counterpart (BH3a) stood at 10 fold and the stoichiometry N (as a rule, the number of molecules, sites or subunits per partner or assembly) was 1. On to LWAAQRIGRELRRMGDEMVDSI [BAD/BIDa], for which the “BAK-mediated MOMP (cyt c release)” value in assay [2] is given as “weakly active”. For the same compound, in the assay with cBAK, the “Calpain sensitivity of cBAK” value is “enhanced protease sensitivity”.

In the case of “LWAAQRYGRELRXMSDXFVDSF (sidechain bridge or staple) [BAD SAHB]”, the “BAK-mediated MOMP (cyt c release)” value in assay [2] is listed as “unable to robustly activate BAK”. Turning to NLWAAQRYGRELRRMSDKFVDSFKK [BADa], the “BAK-mediated MOMP (cyt c release)” value in assay [2] was “largely inactive”. For the same compound, the “Calpain sensitivity of cBAK” value in the assay on cBAK is “unable to activate cBAK”. The corresponding values for PAELEVECATQLRRFGDKLNFRQKLL [NOXAa] are “largely inactive” and “unable to activate cBAK”. “QPSPARAPAELEVECATQLRXFGDXLNFRQ (sidechain bridge or staple) [NOXA SAHB]”: the “BAK-mediated MOMP (cyt c release)” value in assay [2] is listed as “unable to robustly activate BAK”. Moreover, the “BAK-mediated MOMP at the highest concentration tested” value in assay [2] (highest concentration tested) is “weak BAK-mediated MOMP”.
